# In ChEMBL document CHEMBL1150815, “Blepharocalyxins C--E, three new dimeric diarylheptanoids, and related compounds from the seeds of Alpinia blepharocalyx” (2001):
# pEC50: −log10 of the molar value.
# Legend:
# [1] = Antiproliferative activity against mouse Colon 26-L5 cells by MTT assay; type: functional; settings: read-out: ED50 (the source's name)
# Outline: (§1)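 Cells grown in medium with 10% fetal calf serum, 0.1% sodium bicarbonate and 2 mM glutamine. Viability with and without agents measured by MTT assay. 5-Fluorouracil served as positive control. Activity expressed as ED50 in µM.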
# HT-1080 = assay: Antiproliferative activity against human HT1080 cells by MTT assay; type: functional; settings: read-out: ED50 (the source's name); outline: as §1
SMILES,pEC50 [1],pEC50 (HT-1080)
Oc1ccc(CC[C@H]2CC=C[C@@H](c3ccc(O)cc3)O2)cc1,< 4.00,4.10
O=c1[nH]cc(F)c(=O)[nH]1 [FLUOROURACIL],6.28,5.10
Oc1ccc(/C=C/[C@H](C[C@@H](O)CCc2ccc(O)cc2)[C@@H]2[C@@H](c3ccc(O)cc3)O[C@@H](CCc3ccc(O)cc3)C[C@@H]2O)cc1 [BLEPHAROCALYXIN C],4.53,4.27
Oc1ccc(/C=C/[C@@H]2C[C@H](CCc3ccc(O)cc3)O[C@@H]3C[C@H](CCc4ccc(O)cc4)O[C@H](c4ccc(O)cc4)[C@@H]23)cc1 [BLEPHAROCALYXIN D],5.44,4.59
Oc1ccc(CC[C@H]2C[C@H](O)[C@H](O)[C@@H](c3ccc(O)cc3)O2)cc1,4.35,< 4.00
Oc1ccc(CC[C@H]2CC=C[C@H](c3ccc(O)cc3)O2)cc1,4.15,4.34
Oc1ccc(CC[C@H]2CC(O)C(O)[C@@H](c3ccc(O)cc3)O2)cc1 (mixture of isomers),4.31,4.08
COc1cc(O)c([C@@H]2C[C@H](CCc3ccc(O)cc3)O[C@H](c3ccc(O)cc3)[C@H]2[C@H](/C=C/C[C@@H](O)CCc2ccc(O)cc2)c2ccc(O)cc2)c(O)c1C(=O)/C=C/c1ccc(O)cc1 [BLEPHAROCALYXIN E],4.49,5.04
